Published values collected from several papers.
Each line is one published result; the experiments were not run side by side.

SMILES | tested on | read-out | method | tested at | time | endpoint | value
CC(=NNC(=O)c1ccccc1O)c1ccc(Nc2nnc(-c3ccc(Cl)cc3)c3ccccc23)cc1 | MCF7 | cell growth or viability | MTT | 2.5 µM |  | cell death | 38.4%
CCOC(=O)c1nn(-c2cccc(Cl)c2)/c(=N/N=C(\C)c2ccc(NC(=O)c3ccccc3)cc2)s1 | MCF7 | cell growth or viability | MTT | 0.156 µM |  | viability | 59.2%
O=C(Nc1ccccc1)Nc1ccc(Oc2nnc(-c3ccc(Cl)cc3)c3ccccc23)cc1 | MCF7 | cell growth or viability | MTT | 1.25 µM |  | cell death | 96.1%
Nc1ccc(/C=N/N=C/c2ccc(N)cc2)cc1 |  | DPPH scavenging |  |  |  | IC50 | > 3000 µM
CCN(CC)c1ccc(/C=N/c2ccc(F)c(Cl)c2)c(O)c1 |  | DPPH scavenging |  |  |  | IC50 | 47.6 µM
CC(=NNC(=O)c1ccncc1)c1ccc(Nc2nnc(-c3ccc(Cl)cc3)c3ccccc23)cc1 | MCF7 | cell growth or viability | MTT | 78 nM | 24 h | viability | 83.1%
Clc1cccc(/C=N/N=C/c2cccc(Cl)c2)c1 |  | DPPH scavenging |  |  |  | IC50 | 2350 µM
CCN(CC)c1ccc(/C=N/c2ccc(Cl)cc2)c(O)c1 |  | DPPH scavenging |  |  |  | IC50 | 30.3 µM
Brc1cccc(/C=N/N=C/c2cccc(Br)c2)c1 |  | DPPH scavenging |  |  |  | IC50 | 2400 µM
CC(=O)c1nn(-c2ccccc2Cl)/c(=N/N=C(\C)c2ccc(NC(=O)c3ccccc3)cc2)s1 | MCF7 | cell growth or viability | MTT | 5 µM |  | viability | 6.17%
C=CC(=O)NC1CCN(c2ncc3ncnc(Nc4ccc(Oc5ccc6c(c5)ncn6C)c(C)c4)c3n2)CC1 | NCI-H2126 | cell growth or viability |  |  |  | EC50 | 1.1 µM
CC(=NNC(=O)c1ccccc1)c1ccc(Nc2nnc(-c3ccc(Cl)cc3)c3ccccc23)cc1 | MCF7 | cell growth or viability | MTT | 2.5 µM |  | cell death | 86.3%
Brc1ccc(/C=N/N=C/c2ccc(Br)cc2)cc1 |  | DPPH scavenging |  |  |  | IC50 | > 3000 µM
O=C1O[C@H]([C@@H](O)CO)C(O)=C1O |  | DPPH scavenging | absorbance |  | 30 min | IC50 | 11.6 µM
